Source: ChEMBL document CHEMBL1143829, “Lack of effect of DX-619, a novel des-fluoro(6)-quinolone, on glomerular filtration rate measured by serum clearance of cold iohexol” (Antimicrob Agents Chemother, 2007)

Experiments:
Homo sapiens [1] = assay: Effect on glomerular filtration rate in human assessed as iohexol clearance rate in plasma per 1.73 m2 at 800 mg, iv after 4 days relative to baseline; type: functional
Outline: (§1)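 GFR was measured as plasma clearance of iohexol. A single 20 ml bolus (300 mg/ml) was given on days 1, 4 and 11, timed to match 1 h after the end of the day-4 infusion. Blood was drawn at 120, 150, 180, 210, 240, 270 and 300 min and assayed by HPLC-UV. CL0 = dose × b/c1, with b and c1 from linear regression. Change from baseline used a noninferiority mixed-effects comparison with 95% CI.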

Homo sapiens [2] = assay: Effect on glomerular filtration rate in human assessed as iohexol clearance rate in plasma per 1.73 m2 at 800 mg, iv after 11 days relative to baseline; type: functional; outline: as §1
Homo sapiens [3] = assay: Effect on renal function in human assessed as serum creatinine concentration at 800 mg, iv after 4 days relative to baseline; type: functional
Homo sapiens [4] = assay: Effect on renal function in human assessed as serum creatinine concentration at 800 mg, iv after 11 days relative to baseline; type: functional
Homo sapiens [5] = assay: Effect on renal function in human assessed as blood urea nitrogen concentration at 800 mg, iv after 4 days relative to baseline; type: functional
Homo sapiens [6] = assay: Effect on renal function in human assessed as blood urea nitrogen concentration at 800 mg, iv after 11 days relative to baseline; type: functional
Homo sapiens [7] = assay: Effect on renal function in human assessed as creatinine clearance in 24 hrs urine sample at 800 mg, iv after 4 days relative to baseline; type: functional
Outline: (§2)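 Urine was collected over 24 h at baseline (−24 to 0 h), on day 4 (72–96 h) and on day 11 (240–264 h). CLCR = urinary creatinine amount / (SCr × 24 h) × (1.73/BSA), using SCr measured at the start of each collection.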

Homo sapiens [8] = assay: Effect on renal function in human assessed as creatinine clearance in 24 hrs urine sample at 800 mg, iv after 11 days relative to baseline; type: functional; outline: as §2
[9] = Cmax […] in human after 1 day; type: ADME, organism-based; settings: in vivo
Outline: (§3)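 Plasma was sampled predose, at end of infusion, and 1, 3 and 9 h post-infusion on days 1 and 4, plus 24 h post-infusion on day 5. Drug was assayed by validated LC-MS/MS (0.02–10 µg/ml). Noncompartmental analysis; Cmax taken by observation without interpolation, with Tmax; day-4 values treated as steady state.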

[10] = Cmax at steady state in human after 4 days; type: ADME, organism-based; settings: in vivo; outline: as §3
[11] = Tmax in human plasma; type: ADME, organism-based; outline: as §3
[12] = Protein binding in human plasma; type: ADME, organism-based; settings: read-out: PPB (converted)
Outline: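 Plasma ultrafiltrate and matching plasma were sampled on days 1 and 4, predose and 1 and 4 h after infusion start, and assayed by LC-MS/MS (ultrafiltrate range 0.01–5.0 µg/ml). Binding at each time point was calculated from free ultrafiltrate versus total plasma concentration.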

[13] = Renal clearance in human urine after 4 days; type: ADME, organism-based; settings: read-out: CL_renal (converted)
Outline: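 Steady-state AUC (AUCss,24) covered 25 h from the start of the day-4 infusion to 24 h after it (linear up/log down rule). CL = dose/AUCss,24. Urine from 0–24 h on day 4 was assayed by LC-MS/MS, and renal clearance = Xu(0–24)/AUCss,24.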

Homo sapiens [14] = assay: Effect on glomerular filtration rate in human assessed as creatinine clearance rate in plasma per 1.73 m2 at 800 mg, iv after 4 days relative to baseline; type: functional
Homo sapiens [15] = assay: Effect on glomerular filtration rate in human assessed as creatinine clearance rate in plasma per 1.73 m2 at 800 mg, iv after 11 days relative to baseline; type: functional
[16] = Clearance in human plasma after 4 days

Cmax [9]: 8210 ng/mL
Cmax [10]: 8850 ng/mL
Tmax [11]: 1.25 h
fraction unbound [12]: 0.35
CL renal at 96 h [13]: 43.3 mL/min
clearance [16]: 166 mL/min
Structure (SMILES): COc1c(N2CC[C@@H](C3(N)CC3)C2)ccc2c(=O)c(C(=O)O)cn([C@@H]3C[C@@H]3F)c12
Activity (Homo sapiens [1]): 1.12 mL/min
Activity (Homo sapiens [2]): -2.44 mL/min
Activity (Homo sapiens [3]): 0.3
Activity (Homo sapiens [4]): 0.09
Activity (Homo sapiens [5]): 0.69
Activity (Homo sapiens [6]): -2.06
Activity (Homo sapiens [7]): -32.8
Activity (Homo sapiens [8]): -3.4
Activity (Homo sapiens [14]): 95.52 mL/min
Activity (Homo sapiens [15]): 94.3 mL/min
